From ChEMBL document CHEMBL1141864, “Structure-activity relationships in 1,4-benzodioxan-related compounds. 8.(1) {2-[2-(4-chlorobenzyloxy)phenoxy]ethyl}-[2-(2,6-dimethoxyphenoxy)ethyl]amine (clopenphendioxan) as a tool to highlight the involvement of alpha1D- and alpha1B-adrenoreceptor subtypes in the regulation of human PC-3 …” (J Med Chem, 2005)
Activity calls are given as the source filed them. The calls are words filed in the database; no cut-off is given here.

Columns and labels:
[1] = biological target: T1, Alpha-1B adrenergic receptor (Homo sapiens, UniProt P35368); assay: Displacement of [3H]prazosin from cloned human ADRA1B expressed in CHO cells; format: cell-based
T1 sequence (P35368 whole entry): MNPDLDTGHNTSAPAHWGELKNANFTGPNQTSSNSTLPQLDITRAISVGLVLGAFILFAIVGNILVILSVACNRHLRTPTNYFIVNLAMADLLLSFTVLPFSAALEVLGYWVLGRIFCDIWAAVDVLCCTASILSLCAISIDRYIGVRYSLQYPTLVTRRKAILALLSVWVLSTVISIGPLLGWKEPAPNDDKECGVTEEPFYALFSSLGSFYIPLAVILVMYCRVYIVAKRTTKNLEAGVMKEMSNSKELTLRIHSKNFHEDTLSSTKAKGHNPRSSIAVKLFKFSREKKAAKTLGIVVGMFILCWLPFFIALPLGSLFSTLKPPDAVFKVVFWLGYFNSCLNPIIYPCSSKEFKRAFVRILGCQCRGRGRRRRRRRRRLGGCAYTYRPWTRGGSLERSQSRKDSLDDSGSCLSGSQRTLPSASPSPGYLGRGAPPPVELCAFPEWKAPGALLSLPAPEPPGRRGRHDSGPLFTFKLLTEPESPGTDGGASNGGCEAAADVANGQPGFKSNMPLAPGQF

[2] = biological target: T2, 5-hydroxytryptamine receptor 1A (Homo sapiens, UniProt P08908); assay: Displacement of [3H]8-hydroxy-2-(di-n-propylamino)tetralin from cloned human 5HT1A receptor expressed in HeLa cells; format: cell-based
T2 sequence (P08908 whole entry): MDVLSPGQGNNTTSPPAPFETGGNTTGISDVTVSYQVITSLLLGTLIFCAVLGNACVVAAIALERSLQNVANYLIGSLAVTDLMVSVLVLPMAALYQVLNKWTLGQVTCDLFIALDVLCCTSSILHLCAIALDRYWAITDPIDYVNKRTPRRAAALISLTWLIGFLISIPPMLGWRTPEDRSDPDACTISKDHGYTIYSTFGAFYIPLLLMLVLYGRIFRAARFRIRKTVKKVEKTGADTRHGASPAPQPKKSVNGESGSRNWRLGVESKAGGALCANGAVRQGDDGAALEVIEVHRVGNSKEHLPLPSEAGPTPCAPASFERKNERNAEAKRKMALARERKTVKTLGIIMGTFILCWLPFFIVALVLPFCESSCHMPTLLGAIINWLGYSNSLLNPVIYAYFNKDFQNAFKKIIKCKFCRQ
How it was run: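 Radioligand binding on cloned human receptors, with [3H]prazosin for α1 subtypes (CHO cells) and [3H]8-OH-DPAT for 5-HT1A (HeLa cells); each experiment in triplicate, Ki from two to three experiments agreeing within ±20%, reported as pKi.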

[3] = biological target: T3, Alpha-1A adrenergic receptor (Homo sapiens, UniProt P35348); assay: Displacement of [3H]prazosin from cloned human ADRA1A expressed in CHO cells; format: cell-based
T3 sequence (P35348 whole entry): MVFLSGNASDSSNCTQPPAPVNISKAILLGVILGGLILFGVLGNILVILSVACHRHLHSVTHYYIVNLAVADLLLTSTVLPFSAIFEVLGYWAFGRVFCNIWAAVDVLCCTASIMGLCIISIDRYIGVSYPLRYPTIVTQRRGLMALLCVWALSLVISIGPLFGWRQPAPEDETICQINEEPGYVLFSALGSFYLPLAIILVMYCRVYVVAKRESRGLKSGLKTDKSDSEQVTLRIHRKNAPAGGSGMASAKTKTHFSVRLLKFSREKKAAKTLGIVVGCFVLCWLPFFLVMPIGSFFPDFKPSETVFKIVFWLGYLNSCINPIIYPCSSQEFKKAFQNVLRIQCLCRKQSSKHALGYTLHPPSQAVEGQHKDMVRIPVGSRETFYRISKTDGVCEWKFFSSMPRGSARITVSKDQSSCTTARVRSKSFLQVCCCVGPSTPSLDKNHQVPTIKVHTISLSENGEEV

PC-3 = assay: Inhibition of NE-induced increase of PC3 cell proliferation using ELISA BrdU; format: functional, cell-based; conditions: Homo sapiens
How it was run: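 PC-3 cells (7×10^4/well) plated 24 h, then given noradrenaline (0–50 μM) alone or with antagonist (1 μM, or 0.5 μM for one compound) for 16 h. BrdU added for the last 4 h and read by colorimetric ELISA as % growth; mean ± SD of three experiments.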

[4] = biological target: T4, 5-hydroxytryptamine receptor 1A (Homo sapiens) (UniProt P08908); assay: Maximum response towards cloned human 5HT1A receptor
T4 sequence (whole entry): T2 sequence (P08908 whole entry)

[5] = biological target: T4, 5-hydroxytryptamine receptor 1A (Homo sapiens); assay: Agonist efficacy towards cloned human 5HT1A receptor by [35SGTP]gammaS binding in HeLa cells; format: cell-based

Row | SMILES | Ki [1] | Ki [2] | Ki [3] | Activity (PC-3) | %max [4] | pD2 [5]
1 | COc1cccc(OC)c1OCCNCCOc1ccccc1OCc1ccc(C)cc1 | 0.251 nM | 22.4 nM | 2 nM | – | – | –
2 | COc1cccc(OC)c1OCCNCCOc1ccccc1OCc1ccccc1[N+](=O)[O-] | 2.51 nM | 24 nM | 7.94 nM | – | – | –
3 | COc1cccc(OC)c1OCCNCCOc1ccccc1OCc1ccc(Cl)cc1 [CLOPENPHENDIOXAN] | 1 nM | 15.5 nM | 0.251 nM | Active | 60% | 6.98
4 | COc1cccc(OC)c1OCCNCCOc1ccccc1OCc1cccc(C)c1 | 0.251 nM | 18.2 nM | 0.398 nM | – | – | –
5 | COc1ccccc1COc1ccccc1OCCNCCOc1c(OC)cccc1OC | 6.31 nM | 23.4 nM | 2 nM | – | – | –
6 | COc1ccc(COc2ccccc2OCCNCCOc2c(OC)cccc2OC)cc1 | 0.398 nM | 17.4 nM | 2 nM | – | 21.6% | 7.92
7 | COc1cccc(OC)c1OCCNCCOc1ccccc1OCc1cccc(Cl)c1 | 0.158 nM | 6.61 nM | 0.251 nM | – | 67.1% | 7.15
8 | COc1cccc(OC)c1OCCNCCOc1ccccc1OCc1ccccc1Cl | 0.562 nM | 4.79 nM | 1.41 nM | – | 74.4% | 7.31
9 | COc1cccc(COc2ccccc2OCCNCCOc2c(OC)cccc2OC)c1 | 2 nM | 30.9 nM | 2 nM | – | – | –
10 | COc1cccc(OC)c1OCCNCCOc1ccccc1OCc1ccccc1 | 0.537 nM | 11.7 nM | 0.468 nM | Active | 45.7% | 7.11
11 | COc1cccc(OC)c1OCCNCCOc1ccccc1OCc1ccc([N+](=O)[O-])cc1 | 0.398 nM | 11.7 nM | 1.26 nM | – | 79.1% | 6.15
12 | COc1cccc(OC)c1OCCNCCOc1ccccc1OCc1cccc([N+](=O)[O-])c1 | 0.794 nM | 20.9 nM | 0.316 nM | – | 44.4% | 7.16
13 | COc1cccc(OC)c1OCCNCCOc1ccccc1OCc1ccccc1C | 0.794 nM | 11.2 nM | 1.58 nM | – | 75.6% | 6.96
